Data from PMC2854254 (Cell communication & adhesion, 2009).
Like-named read-outs stand apart in the source and are kept apart here.

Key:
[1] = biological target: untagged mPanx1 (Mus musculus, UniProt Q9JIP4); type: cell-based
Outline: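 Neuro2A cells transfected with untagged mPanx1 construct. Whole-cell recording at room temperature on cells held at −60 mV, with pH 7.4 external and CsCl/EGTA/ATP pipette solutions. Channels activated by 10-s voltage ramps from −60 to +100 mV. Test compound superfused during ramps, then washed out to test reversibility.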

[2] = biological target: T1, mPanx1-GFP (Mus musculus, UniProt Q9JIP4); assay: Inside-out single channel patch clamp on Rin-m cells transfected with Panx1-GFP; type: cell-based; details: for Effect on open time of Panx1-GFP channel: inside-out patch
Outline: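 Rin-m cells grown in RPMI with 5% fetal calf serum, under passage 20. Transfected overnight with 2 μg mPanx1-GFP via lipofectamine, then replated 24–36 h. Inside-out single-channel recordings at room temperature on brightly fluorescent cells. Bath pH 7.4 NaCl/Hepes; pipette CsCl/EGTA with 1 mM ATP. Test compound perfused 20 s, then washed out. Mean channel open time compared before, during and after.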

[3] = biological target: T1, mPanx1-GFP; assay: Whole cell patch clamp of depolarization-induced; type: cell-based
Outline: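 Neuro2A cells in DMEM with 10% FCS, lipofectamine-transfected with mPanx1-GFP, recorded 24–36 h after replating. Whole-cell clamp at room temperature, held at −60 mV. Pipette CsCl/EGTA with 1 mM ATP. Currents evoked by 10-s ramps from −60 to +100 mV at 20-s intervals; kinetics from +100 mV current over 8.5 min. Test compound superfused at 1 nM–1 mM, washed out after a stable plateau. Dose-response curves; timing by ANOVA with Dunnett's test.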

[4] = test system: C×46 hemichannels and Panx1 channels; details: oocytes; ref Bruzzone et al, 2006; cited from earlier work
[5] = test system: astrocytes; details: nanomolar concentrations, ref Suadicani et al, 2006; cited from earlier work
[6] = test system: murine erythrocytes; details: ref Skals et al, 2009; cited from earlier work
[7] = test system: Panx1; details: nanomolar concentrations, astrocytes; ref Iglesias et al, 2008, 2009; cited from earlier work
[8] = test system: human erythrocytes; details: ref Skas et al, 2009; cited from earlier work
[9] = test system: adenosine receptors; details: ref Weiss et al., 2003; cited from earlier work
[10] = 100 nM, listed as mefloquine from Bioblocks
[11] = 100 nM, listed as mefloquine from Sigma

T1 sequence (Q9JIP4 whole entry, the tested form may be a part): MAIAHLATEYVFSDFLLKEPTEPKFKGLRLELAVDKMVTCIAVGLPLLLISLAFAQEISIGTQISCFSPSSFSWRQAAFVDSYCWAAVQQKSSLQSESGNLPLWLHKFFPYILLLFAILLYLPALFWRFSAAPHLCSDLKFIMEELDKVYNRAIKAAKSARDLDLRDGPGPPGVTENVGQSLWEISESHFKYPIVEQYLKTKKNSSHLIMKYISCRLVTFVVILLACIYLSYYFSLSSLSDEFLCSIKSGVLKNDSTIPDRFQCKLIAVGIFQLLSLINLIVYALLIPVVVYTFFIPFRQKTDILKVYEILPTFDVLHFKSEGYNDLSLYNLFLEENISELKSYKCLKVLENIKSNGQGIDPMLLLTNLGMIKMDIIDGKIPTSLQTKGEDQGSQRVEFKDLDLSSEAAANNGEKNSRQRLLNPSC
untagged mPanx1, sequence (Q9JIP4 whole entry, the tested form may be a part): as above

**Q.** Which “Effect on untagged Panx1 currents” value ([1]; 10 nM) does the source give for `OC(c1cc(C(F)(F)F)nc2c(C(F)(F)F)cccc12)C1CCCCN1` (racemic) [(±)-erythro-(R*/S*)-mefloquine] here?
**A.** similarly reduced

**Q.** What about the “Effect on untagged Panx1 currents” value [1, 10] of the same compound?
**A.** similarly reduced

**Q.** And the “Effect on untagged Panx1 currents” value [1, 11]?
**A.** not affected

**Q.** What about the “Effect on untagged Panx1 currents” value ([1]; 1μM) of the same compound?
**A.** not affected

**Q.** What about the “Effect on open time of Panx1-GFP channel” value ([2]; 100nM perfused for 20 seconds) of the same compound?
**A.** decreased

**Q.** What about the “Effect on open time of Panx1-GFP channel” value ([2]; 1 μM) of the same compound?
**A.** did not appreciably affect

**Q.** And the “Mean open time of Panx1 channel after washout” value ([2]; after washout of 100nM)?
**A.** restored

**Q.** What about the “Time required for 50% blockade of Panx1 currents” value (“Time required for 50% blockade” for short) [3] of the same compound?
**A.** 1.5 min

**Q.** And the “Effect on Panx1-GFP currents evoked by depolarizing voltage ramps” value (shortened to “Effect on Panx1-GFP currents evoked”) ([3]; 10 nM)?
**A.** similarly reduced

**Q.** What about the “Effect on Panx1-GFP currents evoked” value ([3]; 100 nM) of the same compound?
**A.** substantially reduced

**Q.** And the “Time at which current amplitudes were significantly reduced compared to control” value ([3]; 100 nM, currents at +100mV)?
**A.** 1.5 min

**Q.** And the “Effect on Panx1-GFP currents evoked” value [3, 10]?
**A.** similarly reduced

**Q.** What about the “Effect on Panx1-GFP currents evoked” value [3, 11] of the same compound?
**A.** not affected

**Q.** And the “Effect on Panx1-GFP currents evoked” value ([3]; 1μM)?
**A.** not affected

**Q.** What about the “Effect on Panx1-GFP currents evoked” value ([3]; 100μM) of the same compound?
**A.** only minimally blocked

**Q.** What about the “Time required for 50% blockade” value ([3]; applied at 100nM) of the same compound?
**A.** 0.5 min

**Q.** And the “Times less potent than erythro-mefloquine racemate from the two other sources” value ([3]; compared with Bioblocks and NCI-NIH racemate)?
**A.** 10,000 times

**Q.** With `CC1(C)[C@@H](OC(=O)CCC(=O)O)CC[C@]2(C)[C@H]3C(=O)C=C4[C@@H]5C[C@@](C)(C(=O)O)CC[C@]5(C)CC[C@@]4(C)[C@]3(C)CC[C@@H]12` [carbenoxolone] as the compound, how does the “Difference in potency for blockade between C×46 hemichannels and Panx1 channels” value [4] read?
**A.** 5–10 fold

**Q.** Which results are given for `OC(c1cc(C(F)(F)F)nc2c(C(F)(F)F)cccc12)C1CCCCN1` (centres unmarked) [mefloquine]?
**A.** Effect on dye uptake evoked by P2X7 receptor stimulation [5]: block; Concentration required for prevention of HIyA-induced hemolysis [6]: above 10 μM; Effect on depolarization- and BzATP-evoked Panx1 currents [7]: inhibit; Concentration required for prevention of HIyA-induced hemolysis [8]: above 10 μM

**Q.** For `O[C@H](c1cc(C(F)(F)F)nc2c(C(F)(F)F)cccc12)[C@H]1CCCCN1` [(−)-threo-(11R/2′R)-mefloquine], which “Effect on Panx1-GFP currents evoked” value ([3]; 1μM) is on record?
**A.** prevented

**Q.** And the “Time required for 50% blockade” value ([3]; applied at 10μM)?
**A.** 1.5 min

**Q.** With `O=C(O)c1ccccc1Nc1cccc(C(F)(F)F)c1` [flufenamic acid] as the compound, how does the “Difference in potency for blockade between C×46 hemichannels and Panx1 channels” value [4] read?
**A.** 5–10 fold

**Q.** With `OC(c1cc(C(F)(F)F)nc2c(C(F)(F)F)cccc12)C1CCCCN1` (single isomer, unassigned; (-)) [(−)-erythro- enantiomer, (−)-erythro-(11S/2′R)-MFQ] as the compound, how does the “Binding to adenosine receptors” value [9] read?
**A.** bind
